According to ChEMBL document CHEMBL3593217, “Synthesis and bioactivity of a Goralatide analog with antileukemic activity” (Bioorg Med Chem, 2015):
The source made the active and inactive calls. The rule behind the calls is not given here. Peptide text beside a SMILES is read from it. * marks the point of attachment. Cbz = O=C(OCc1ccccc1)*; OBn = c1ccc(CO*)cc1; OtBu = CC(C)(C)O*; tBu = CC(C)(C)*

Legend:
[1] = Chemical stability of the compound in MeOH after 12 hrs; assay type: physicochemical
Method in brief: (§1)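 Peptide kept in organic solvent (DMSO, CDCl₃ or MeOH) and watched for decomposition, read at 12 h and at 7 days.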

HEL [2] = assay: Cytotoxicity against human HEL cells assessed as cell viability at 50 uM after 24 hrs by MTT assay; assay type: functional, cell-based
Method in brief: (§2)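 Cells exposed to peptide at a range of concentrations for 24 h, with DMSO as negative control. Tetrazolium (MTS-type) viability reagent added, then 1–2 h at 37 °C. Read-out is OD at 490 nm. Run in triplicate; significance by Student's t-test against untreated and DMSO-treated cells. Peptide stock was 25 mM in DMSO, stored at −20 °C.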

[3] = Chemical stability of the compound in CDCl3 after 12 hrs; assay type: physicochemical; method in brief: as §1
HL-60 [4] = assay: Cytotoxicity against human HL60 cells assessed as cell viability at 50 uM after 24 hrs by MTT assay; assay type: functional, cell-based; method in brief: as §2
NALM-6 [5] = assay: Cytotoxicity against human NALM6 cells assessed as cell viability at 50 uM after 24 hrs by MTT assay; assay type: functional, cell-based; method in brief: as §2
[6] = Half life in human plasma; assay type: ADME, cell-free
[7] = Chemical stability of the compound in DMSO after 12 hrs; assay type: physicochemical; method in brief: as §1
HL-60 [8] = assay: Cytotoxicity against human HL60 cells assessed as cell viability at 1 to 100 uM after 24 hrs by MTT assay; assay type: functional, cell-based; method in brief: as §2
[9] = Chemical stability of the compound in MeOH after 7 days; assay type: physicochemical; settings: 168 h; method in brief: as §1
NALM-6 [10] = assay: Cytotoxicity against human NALM6 cells assessed as cell viability at 1 to 100 uM after 24 hrs by MTT assay; assay type: functional, cell-based; method in brief: as §2
HEK-293T = assay: Cytotoxicity against human 293T cells assessed as reduction of clonogenicity at 10 uM after 1 to 2 weeks by crystal violet staining; assay type: cell-based
Method in brief: (§3)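 Clonogenic survival: 1000 cells plated per well, then grown with or without peptide for 1–2 weeks before colonies were scored. Peptide stock was 25 mM in DMSO.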

HUVEC = assay: Cytotoxicity against human HUVEC cells assessed as cell viability after 24 hrs by MTT assay; assay type: cell-based; method in brief: as §2
[11] = Chemical stability of the compound in DMSO after 7 days; assay type: physicochemical; settings: 168 h; method in brief: as §1
U-251 = assay: Cytotoxicity against human U251 cells assessed as reduction of clonogenicity at 10 uM after 1 to 2 weeks by crystal violet staining; assay type: functional, cell-based; method in brief: as §3
[12] = Chemical stability of the compound in CDCl3 after 7 days; assay type: physicochemical; settings: 168 h; method in brief: as §1
HL-60 [13] = assay: Cytotoxicity against human HL60 cells assessed as cell viability after 24 hrs by MTT assay; assay type: functional, cell-based; method in brief: as §2
HEL [14] = assay: Cytotoxicity against human HEL cells assessed as cell viability at 1 to 100 uM after 24 hrs by MTT assay; assay type: functional, cell-based; method in brief: as §2

## CC(=O)N[C@@H](CO)C(=O)N[C@@H](CC(=O)O)C(=O)N[C@@H](CCCCN)C(=O)N1CCC[C@H]1C(=O)O [GORALATIDE] (Ac-SDKP-OH)
[1]
  Stability: Unstable
HEL [2]
  inhibition: inactive
[3]
  Stability: Unstable
HL-60 [4]
  inhibition: inactive
NALM-6 [5]
  inhibition: inactive
[6]
  half-life: 4.5 min
[7]
  Stability: Unstable

## CC(=O)N[C@@H](COC(C)(C)C)C(=O)N[C@@H](CC(=O)OC(C)(C)C)C(=O)N[C@@H](CCCCNC(=O)OCc1ccccc1)C(=O)N1CCC[C@H]1C(=O)OCc1ccccc1 (Ac-S(tBu)D(OtBu)K(Cbz)P-OBn)
HL-60 [8]
  Activity: Active
[9]
  Stability: Stable
NALM-6 [10]
  Activity: Active
HEK-293T
  Activity: Toxic
HUVEC
  Activity: Dose-dependent effect
[11]
  Stability: Stable
U-251
  Activity: Active
[12]
  Stability: Stable
HL-60 [13]
  Activity: Dose-dependent effect
HEL [14]
  Activity: Active
